# Hits are enriched below; roughly 1.8% of the tested compounds scored in any of these assays.
# HKDC1 inh: inhibitors of human hexokinase HKDC1 | Q2TB90 | recombinant HKDC1, G6PDH/diaphorase resazurin coupled fluorescence | inhibition, % at 20 µM | actives 0.16% (n = 340,000) | AID 493160;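 active = inhibition above about 35% when tested at 20 µM, limit read from the data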;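 note: plate controls were DMSO wells with enzyme for no effect and DMSO wells lacking enzyme for full effect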
#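 Assay system: recombinant HKDC1 hexokinase; detection: coupled resazurin fluorescence, excitation 525 nm, emission 613 nm; benchmarks: DMSO-plus-enzyme-mix negative control, buffer-substituted positive control; compound dosing: single 20 µM dose; schedule: 90 min at room temperature in dark; also added: glucose plus 1 mM ATP as hexokinase substrates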
# Scp1 inh: blocks human Scp-1 phosphatase activity; Q9GZU7; Recombinant Scp1, phosphopeptide, malachite green phosphate absorbance; inhibition, % at 20 µM; actives 0.88% (n = 340,000); AID 493091;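 active = inhibition above about 50% at 20 µM, limit read from the data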;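 note: plate controls were DMSO wells with enzyme for no effect and wells lacking enzyme for full effect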
# Target sequence (Q9GZU7 76-261 limits assumed): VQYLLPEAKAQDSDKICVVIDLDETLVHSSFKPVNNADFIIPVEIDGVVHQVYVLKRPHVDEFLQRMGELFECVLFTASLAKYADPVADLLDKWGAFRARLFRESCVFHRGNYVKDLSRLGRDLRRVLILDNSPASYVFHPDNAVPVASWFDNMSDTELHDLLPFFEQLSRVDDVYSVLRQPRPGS
#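 Test system: SCP-1 phosphatase catalytic domain, residues 76-261 | Compound dosing: One concentration, 20 µM, with 1.0% DMSO | Schedule: 45 min room-temperature reaction, 5 min colour, 30 min stabiliser | Detection: Absorbance at 630 nm | Read-out basis: % inhibition of SCP-1 phosphate liberation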
# DNMT1 block: DNMT1 (human) enzyme inhibition. DNMT1 molecular beacon, Hinp1I cleavage, fluorescence. inhibition (reported as % activation of signal), % at 10 µM. AID 588458. actives 0.83% (n = 360,000); in the data active = inhibition above about 50%
# STEP inh: STEP (human) phosphatase inhibition; P54829; recombinant STEP, OMFP fluorogenic substrate, fluorescence; inhibition, % at 20 µM; actives 0.25% (n = 360,000);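 active = inhibition at 20 µM, scaled per plate between control wells, above about 37%, limit read from the data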;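 note: 0% = DMSO with enzyme and substrate and 100% = substrate only without enzyme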
#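 medium = Bis-Tris buffer pH 6.0, 2.5 mM DTT, 0.005% Tween 20 | test system = STEP (striatal-enriched tyrosine phosphatase) enzyme, cell-free | measure = normalized % inhibition | compound dosing = 20 µM, 1% DMSO | also added = 25 µM OMFP | schedule = reaction 20 min, ambient temperature | measured by = fluorescence read at 480 nm ex / 540 nm em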
# SUMO1 PPI mod: alters human SUMO1 binding to SIM partners. P63165. SUMO1 binding to a labelled peptide, TR-FRET, 1 h. inhibition, % at 20 µM. actives 0.33% (n = 360,000); in the data active = inhibition above about 37%
# Target sequence (P63165 whole entry, looked up): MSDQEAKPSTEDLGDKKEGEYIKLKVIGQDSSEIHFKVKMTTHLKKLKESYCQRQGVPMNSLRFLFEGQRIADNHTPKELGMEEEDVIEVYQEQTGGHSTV
# LMPTP inh: LMPTP (human) inhibition; P24666; recombinant LMPTP-A, OMFP fluorogenic substrate, fluorescence intensity; inhibition, % at 20 µM; actives 0.22% (n = 360,000);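 active = compounds that cut the enzyme signal by at least half of the control window in the single-dose screen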;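 note: plate controls were DMSO wells with enzyme plus substrate for no effect and substrate without enzyme for full effect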
# Target sequence (P24666 whole entry, looked up): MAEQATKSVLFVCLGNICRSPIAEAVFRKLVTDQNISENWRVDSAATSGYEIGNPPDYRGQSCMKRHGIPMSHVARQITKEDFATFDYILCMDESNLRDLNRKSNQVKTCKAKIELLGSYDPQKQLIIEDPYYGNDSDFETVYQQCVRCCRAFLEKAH
#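 Test system – LMPTP-A enzyme · Amount – LMPTP-A at 0.625 nM final in the reaction · Buffer or medium – Bis-Tris pH 6.0, DTT, detergent · Reagent – OMFP 400 µM · Doses – single 20 µM dose · Schedule – reaction 50 min, room temperature, dark · Detection – fluorescence intensity of OMFP turnover product · Evaluation – percent inhibition versus substrate-only and uninhibited controls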
# HKDC1 act conf: confirmation of human HKDC1 activators; inhibition, % at 20 µM; actives 14% (n = 740); recombinant HKDC1, G6PDH/diaphorase resazurin fluorescence; stronger effect = lower value; AID 504708; shares compounds with HKDC1 inh;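 active = inhibition at or below a set negative limit, negative inhibition meaning the enzyme was activated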
# Beacon interf DR: counter-screen for DNMT1 inhibitors: spectral interference, dose response | IC50, µM | molecular beacon fluorescence | shares compounds with DNMT1 block | 200 tested, under 10 active; call rule not given here
# DNMT1 inh conf: DNMT1 inhibition confirmation, single concentration; shares compounds with DNMT1 block; actives 8% (n = 2,300); DNMT1 molecular beacon HinP1I cleavage, fluorescence; inhibition, % at 10 µM;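 active = average inhibition of at least 30% in the single-concentration confirmation test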
# Beacon interf: beacon fluorescence artifact counter-screen | shares compounds with DNMT1 block | DNMT1 molecular beacon spectral interference counterscreen, fluorescence 485/520 | activation (fluorescence interference), % at 10 µM | actives 1% (n = 2,300);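 active = activation of at least 30% at 10 µM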;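 note: DNMT1 catalytic domain with a HinP1I cleavage step and a FAM/dabcyl DNA beacon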
# Numbers without * were called inactive; . = no result shown; ! = not active in a repeat.
SMILES,HKDC1 inh,Scp1 inh,DNMT1 block,STEP inh,SUMO1 PPI mod,LMPTP inh,HKDC1 act conf,DNMT1 inh conf,Beacon interf,others
COc1ccc(-c2nnc(SC)nc2-c2ccc(OC)c([N+](=O)[O-])c2)cc1[N+](=O)[O-],33.9,32.9,9.2,-0.8,-22.3,3.0,13.4,.,.,
CC1=NOC(=O)/C1=C\c1ccc(-c2cc(Cl)ccc2Cl)o1,56.8*,10.8,81.5*,1.4,47.5*,0.2,10.2,3.5,-7.6,
COC(=O)CCC(=O)OC1(C)C(=O)C2=CN(CC3CC3)C(c3ccc(OC)cc3)=CC2=C(Br)C1=O (centres undefined),37.5*,1.9,6.2,4.1,-15.0,15.4,-8.0,.,.,
Cc1ccc(S(=O)(=O)Nc2c(O)ccc3ccccc23)cc1,38.1*,-6.2,-27.0,5.8,-6.8,1.2,35.5,.,.,
CCN(CC)S(=O)(=O)c1ccc(C(=O)NN(C)C2=NS(=O)(=O)c3ccccc32)cc1,1.9,6.0,-4.5,0.1,0.0,-0.9,.,.,.,
C[c-]1[c-](C)[c-](C)[c-](C)[c-]1C.[Fe].c1cc2nccc(N3CCCC3)[c-]2c1 (centres undefined),48.5*!,68.5*!,102.0*!,76.6*,119.8*,71.0*,-2.4,4.2,4.1,
COc1ccc(S(=O)(=O)N2CCN(C(=O)c3ccccc3Cc3ccccc3)CC2)cc1OC,.,.,-0.6,-1.9,2.2,-0.5,.,.,.,
CC1(C2CC2)NC(=O)N(CC(=O)Nc2ccc(OC(F)F)cc2)C1=O (centres undefined),.,.,6.6,-0.2,6.0,-1.2,.,.,.,
COC(=O)c1cccc(NS(=O)(=O)c2ccc(OC)c(C(=O)N3CCOCC3)c2)c1C,-6.6,-0.6,1.2,-1.5,3.4,-1.6,.,.,.,
O=C1C(=O)c2c(ccc3ccccc23)-c2ccccc21,33.1,101.4*,108.1*,15.9,60.9*,43.2,-6.9,28.2,-9.8,Beacon interf DR=>99
Cc1cc2c(N)cccc2nn1,35.1*,60.3*,127.3*,75.3*,72.5*,93.2*,3.8,1.3,0.4,
Cc1nc(CSc2nsc(/C=C/N(C)C)c2C#N)cs1,2.6,-1.2,-10.9,-1.4,-8.8,1.5,.,.,.,
Oc1ccc(Br)cc1CNc1cccc2cccnc12,40.5*,-2.0,-27.5,2.2,-10.7,3.6,6.0,.,.,
Cc1ccc(SCCc2cc[n+](CC(=O)c3ccccc3)cc2)cc1,-1.6,-0.4,-35.7,-1.2,-11.5,4.3,.,.,.,
COC(=O)CCC(=O)OC1(C)C(=O)C2=CN(Cc3ccccc3)C(c3ccc(OC)cc3)=CC2=C(Br)C1=O (centres undefined),43.3*,1.9,7.9,1.1,-13.3,18.0,13.3,.,.,
CN(C(=O)COC(=O)c1ccc2c(c1)OCO2)C1CCCCC1,1.6,-2.2,-0.4,-3.3,-2.9,0.8,.,.,.,
CC(=O)Nc1cncc(-c2ccccc2F)n1,.,.,1.7,2.4,1.4,0.0,.,.,.,
COC(=O)N1CCN(c2ccc(C(C)=O)cc2)CC1,-11.1,-6.5,-4.3,-2.4,0.3,1.9,.,.,.,
Cc1ccc(NC(=O)CN2C(=O)S/C(=C/c3ccc(-c4cc(C(=O)O)ccc4C)o3)C2=O)cc1C,43.0*,72.5*,111.0*,9.7,25.9,23.5,0.6,117.6*,-0.3,Beacon interf DR=>99
O=C(N/N=C/c1ccc2c(c1)OCO2)c1ccc2c(c1)OCCO2,0.8,-2.7,1.0,-1.3,-8.1,0.4,.,.,.,
COc1ccc(S(=O)(=O)N2C[C@H]3CON(C)[C@H]3C[C@H]2c2ccc(-c3cc4ccccc4o3)cc2)cc1,.,.,-10.2,0.0,-3.7,2.3,.,.,.,
COc1ccc(CNC(=O)c2cc3cc(OC)ccc3oc2=O)cc1,3.5,-5.2,4.0,0.7,-35.0,0.8,.,.,.,
O=C1/C(=C\c2ccc(-c3ccccc3[N+](=O)[O-])o2)C(c2ccccc2)=NN1c1ccccc1,42.3*,-19.9,62.8*,0.2,20.5,3.2,2.5,13.9,1.0,
Cn1nnc2cc(C(=O)N3CCN(c4ccccn4)CC3)ccc21,-4.1,8.9,9.2,-4.3,5.6,1.5,.,.,.,
O=C(O)c1cc(O)c2c(c1)[C@H]([C@H]1c3cc(C(=O)O)cc(O)c3C(=O)c3c(O[C@@H]4O[C@H](CO)[C@@H](O)[C@H](O)[C@H]4O)cccc31)c1cccc(OC3O[C@H](CO)[C@@H](O)[C@H](O)[C@H]3O)c1C2=O (some centres undefined),87.2*,92.4*,97.1*,98.5*,116.2*,94.1*,52.1,.,.,
SMILES,HKDC1 inh,Scp1 inh,DNMT1 block,STEP inh,SUMO1 PPI mod,LMPTP inh,HKDC1 act conf,DNMT1 inh conf,Beacon interf,others
Cc1ccc(Sc2ccc(/C=C3/C(=O)NN(c4ccccc4)C3=O)o2)cc1,35.1*,3.5,65.1*,8.5,-22.3,4.3,20.2,12.7,2.6,
CC(C)CCNc1nnnc2c1sc1nc(N3CCOCC3)c3c(c12)CC(C)(C)SC3,8.0,4.6,-11.1,3.7,0.6,2.3,.,.,.,
Cc1cccc(C(O)c2ncc(-c3ccc(Cl)cc3)[nH]2)c1C (centres undefined),.,.,-2.9,-2.5,5.6,1.5,.,.,.,
COCCNC(=O)C1(C)CCCN(C(=O)c2cc(C)on2)C1 (centres undefined),.,.,2.6,-3.2,0.8,-0.6,.,.,.,
O=C(O)c1cc(O)c2c(c1)C(=O)c1cccc(O)c1C2=O,40.2*,64.6*,69.4*,12.6,32.4,10.1,-2.0,8.6,1.1,
O=S(=O)(Nc1ccc(O)c2ccccc12)c1ccc(F)cc1,43.0*,-13.9,-15.9,1.8,-8.1,2.9,6.5,.,.,
